In ChEMBL document CHEMBL2016446, “Trivalent ultrashort lipopeptides are potent pH dependent antifungal agents” (J Med Chem, 2012):
Values after ≈ are worked out from the molar mass of the structure shown. Active and inactive are the calls of the source. No cut-off for these calls is given here.

Assays:
[1] = tested on: Cryptococcus neoformans; assay: Antifungal activity against Cryptococcus neoformans ATCC MYA422 after 72 hrs at pH 7.5; format: functional; details: ATCC MYA422, 72 h
Summary of the method: (§1)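 The method followed CLSI M38-A2 (Aspergillus) or M27-A3. Medium was RPMI 1640 with 0.165 M MOPS and L-glutamine, without NaHCO3, at pH 5.5 or 7.5. Inoculum of 2 × 10^3 CFU/mL was mixed 1:1 with serial 2-fold peptide dilutions. Incubation was at 35 °C: 48 h for A. fumigatus and C. albicans, 72 h for C. neoformans. MIC was read by eye as no growth. Values are averages of duplicates.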

[2] = tested on: Aspergillus fumigatus; assay: Antifungal activity against Aspergillus fumigatus ATCC 26430 after 48 hrs at pH 5.5; format: functional; details: ATCC 26430, 48 h; summary of the method: as §1
[3] = tested on: Candida albicans; assay: Antifungal activity against Candida albicans ATCC 10231 after 48 hrs at pH 5.5; format: functional; details: ATCC 10231, 48 h; summary of the method: as §1
[4] = tested on: Candida albicans; assay: Antifungal activity against Candida albicans ATCC 10231 after 48 hrs at pH 7.5; format: functional; details: ATCC 10231, 48 h; summary of the method: as §1
[5] = tested on: Cryptococcus neoformans; assay: Antifungal activity against Cryptococcus neoformans ATCC MYA422 after 72 hrs at pH 5.5; format: functional; details: ATCC MYA422, 72 h; summary of the method: as §1
[6] = tested on: Aspergillus fumigatus; assay: Antifungal activity against Aspergillus fumigatus ATCC 26430 after 48 hrs at pH 7.5; format: functional; details: ATCC 26430, 48 h; summary of the method: as §1
[7] = tested on: Aspergillus fumigatus; assay: Induction of membrane damage in Aspergillus fumigatus at 1.56 to 100 uM at pH 5.5 by Sytox green-based fluorescence assay; format: functional, organism-based
Summary of the method: (§2)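 A. fumigatus at 2 × 10^3 CFU/mL in RPMI/MOPS (pH 7.4 or 5.5) was grown 20 h at 35 °C. Sytox green was added at 0.2 μM final in sodium phosphate buffer (pH 5.5 or 7.5) for 15 min. Peptides were then added at 100–1.56 μM final. Fluorescence (ex 485/em 530 nm) was read after 1 h.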

[8] = tested on: Aspergillus fumigatus; assay: Induction of membrane damage in Aspergillus fumigatus at 1.56 to 100 uM at pH 7.5 by Sytox green-based fluorescence assay; format: functional, organism-based; summary of the method: as §2
[9] = tested on: Aspergillus fumigatus; assay: Induction of membrane depolarization in Aspergillus fumigatus at 1.56 to 100 uM at pH 5.5 by DiSC3(5)-based fluorescence assay; format: functional, organism-based
Summary of the method: (§3)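 A. fumigatus was pregrown 20 h at 35 °C from 2 × 10^3 CFU/mL in RPMI/MOPS (pH 7.4 or 5.5). Cells were loaded with DiSC3(5) at 0.2 μM final in sodium phosphate buffer (pH 5.5 or 7.5) for 15 min. Peptides were added at 1.56–100 μM final, and fluorescence (ex 640/em 660 nm) was read after 1 h.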

[10] = tested on: Aspergillus fumigatus; assay: Induction of membrane depolarization in Aspergillus fumigatus at 1.56 to 100 uM at pH 7.5 by DiSC3(5)-based fluorescence assay; format: functional, organism-based; summary of the method: as §3
[11] = tested on: Escherichia coli; assay: Antibacterial activity against Escherichia coli ATCC D21 after 18 to 20 hrs at pH 7.5; format: functional, organism-based
Summary of the method: (§4)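 Broth microdilution in LB: bacterial suspension at 10^6 CFU/mL mixed 1:1 with serial 2-fold peptide dilutions, made from a 1 mg/mL aqueous stock. Strains were E. coli ATCC D21 and S. aureus ATCC 6538P. MIC was the lowest concentration with no growth after 18–20 h. Values are averages of duplicate experiments.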

[12] = tested on: Staphylococcus aureus; assay: Antibacterial activity against Staphylococcus aureus ATCC 6538P after 18 to 20 hrs at pH 7.5; format: functional, organism-based; summary of the method: as §4
[13] = tested on: Staphylococcus aureus; assay: Antibacterial activity against Staphylococcus aureus ATCC 6538P after 18 to 20 hrs at pH 5.5; format: functional, organism-based; summary of the method: as §4
[14] = tested on: Escherichia coli; assay: Antibacterial activity against Escherichia coli ATCC D21 after 18 to 20 hrs at pH 5.5; format: functional, organism-based; summary of the method: as §4

C[C@@H]1[C@H](O)[C@@H](C)/C=C/C=C/C=C/C=C/C=C/C=C/C=C/[C@H](O[C@@H]2O[C@H](C)[C@@H](O)[C@H](N)[C@@H]2O)C[C@@H]2O[C@](O)(C[C@@H](O)C[C@@H](O)[C@H](O)CC[C@@H](O)C[C@@H](O)CC(=O)O[C@H]1C)C[C@H](O)[C@H]2C(=O)O [AMPHOTERICIN B]
MIC [1]: 0.17 µM (≈ 0.157 µg/mL) | MIC [2]: 1 µM (≈ 0.924 µg/mL) | MIC [3]: 2.7 µM (≈ 2.5 µg/mL) | MIC [4]: 0.33 µM (≈ 0.305 µg/mL) | MIC [5]: 1.35 µM (≈ 1.25 µg/mL) | MIC [6]: 0.17 µM (≈ 0.157 µg/mL)

CCCCCCCCCCCCCCN[C@@H](Cc1cnc[nH]1)C(=O)N[C@@H](Cc1cnc[nH]1)C(=O)O
Activity [7]: inactive | MIC [1]: > 100 µM | MIC [2]: 50 µM (≈ 24.4 µg/mL) | MIC [3]: > 100 µM | Activity [8]: inactive | MIC [4]: > 100 µM | MIC [5]: 25 µM (≈ 12.2 µg/mL) | Activity [9]: inactive | MIC [6]: > 100 µM | Activity [10]: inactive

CCCCCC(=O)N[C@@H](Cc1cnc[nH]1)C(=O)N[C@@H](Cc1cnc[nH]1)C(=O)N1CCCN(C(=O)[C@H](Cc2cnc[nH]2)NC(=O)[C@H](Cc2cnc[nH]2)NC(=O)CCCCC)Cc2cc(cc(C(N)=O)c2)CN(C(=O)[C@H](Cc2cnc[nH]2)NC(=O)[C@H](Cc2cnc[nH]2)NC(=O)CCCCC)CCC1
Activity [7]: inactive | MIC [1]: > 100 µM | MIC [2]: > 100 µM | Activity [11]: inactive | MIC [3]: > 100 µM | Activity [8]: inactive | Activity [12]: inactive | MIC [4]: > 100 µM | MIC [5]: > 100 µM | Activity [9]: inactive | Activity [13]: inactive | MIC [6]: > 100 µM | Activity [14]: inactive | Activity [10]: inactive

CCCCCCCCCCCCCCCCCC(=O)N[C@@H](Cc1c[nH]cn1)C(=O)N[C@@H](Cc1c[nH]cn1)C(=O)N1CCCN(C(=O)[C@H](Cc2c[nH]cn2)NC(=O)[C@H](Cc2c[nH]cn2)NC(=O)CCCCCCCCCCCCCCCCC)Cc2cc(cc(C(N)=O)c2)CN(C(=O)[C@H](Cc2c[nH]cn2)NC(=O)[C@H](Cc2c[nH]cn2)NC(=O)CCCCCCCCCCCCCCCCC)CCC1
Activity [7]: inactive | MIC [1]: > 100 µM | MIC [2]: > 100 µM | Activity [11]: inactive | MIC [3]: 100 µM (≈ 190 µg/mL) | Activity [8]: inactive | Activity [12]: inactive | MIC [4]: > 100 µM | MIC [5]: 25 µM (≈ 47.5 µg/mL) | Activity [9]: inactive | Activity [13]: inactive | MIC [6]: > 100 µM | Activity [14]: inactive | Activity [10]: inactive
